# KCNQ1 inh: inhibitors of human KCNQ1 potassium channel; CHO-K1 KCNQ1, FluxOR thallium flux fluorescence; stronger effect = higher value; B-score at 10 µM; P51787; actives 1.3% (n = 310,000);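 active means compounds whose thallium flux B-score, printed positive for inhibition, exceeds three library SD while starting fluorescence stays within three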;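 further: channel opened by potassium depolarization with thallium stimulus after 20 min compound exposure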
# hERG rescue: compounds protecting human hERG from proarrhythmic drug block. Q12809. CHO-hERG, FluxOR thallium flux, dofetilide IC70 present. activation (rescue from dofetilide block), less the hit threshold, % at 10 µM. actives 0.51% (n = 310,000). AID 1511;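 active means activation above the mean of controls blocked by dofetilide plus 5 SD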;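 further: thallium influx through hERG after potassium depolarization seen as dye fluorescence rise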
# KCNK3 block: human KCNK3 channel inhibition, primary screen; AID 602410; O14649; CHO-KCNK3 thallium flux, FluxOR fluorescence; stronger effect = lower value; actives 0.84% (n = 340,000); B-score at 10 µM;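 active means B-score under library mean minus 4 SD, starting fluorescence ratio at most library mean plus 5 SD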;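 further: more negative B-score means stronger inhibition of thallium flux through KCNK3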
# KCNK9 block: inhibitors of human KCNK9 two-pore domain potassium channel; Q9NPC2; HEK293 KCNK9, FluxOR thallium flux fluorescence; stronger effect = lower value; B-score at 10 µM; actives 1.2% (n = 310,000); AID 488922;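 active means ratio B-score over 3 SD below the library mean, with starting fluorescence within 5 SD of its mean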;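 further: negative B-score means less thallium flux so channel inhibition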
# Target sequence (Q9NPC2 whole entry, looked up, the tested form may be a part): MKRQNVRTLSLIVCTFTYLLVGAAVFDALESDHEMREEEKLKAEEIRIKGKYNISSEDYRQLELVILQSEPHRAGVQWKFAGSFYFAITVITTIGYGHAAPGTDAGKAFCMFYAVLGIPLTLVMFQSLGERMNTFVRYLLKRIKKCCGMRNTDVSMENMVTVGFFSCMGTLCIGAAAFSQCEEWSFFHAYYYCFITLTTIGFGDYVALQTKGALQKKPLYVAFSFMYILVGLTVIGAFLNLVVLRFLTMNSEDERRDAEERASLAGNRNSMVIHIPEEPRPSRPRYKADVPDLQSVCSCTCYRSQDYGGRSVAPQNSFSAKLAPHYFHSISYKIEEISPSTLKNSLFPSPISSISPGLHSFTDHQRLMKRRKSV
# KCNQ1 pot: human KCNQ1 channel potentiation or activation | actives 0.35% (n = 310,000) | B-score at 10 µM | CHO-K1 KCNQ1, thallium flux FluxOR fluorescence; stronger effect = higher value | AID 2648 | P51787;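 active means fluorescence ratio B-score, a plate-corrected score, at least three library SD, with initial intensity B-score within 5 SD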
#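 assay system = CHO-K1 cells stably expressing KCNQ1 | medium = assay buffer, equal DMSO in all wells | timing = 37 °C overnight plating, 90-min dark dye load, 20-min compound pretreatment | measured by = kinetic FluxOR thallium fluorescence, 10-s 1-Hz baseline, 110-s post-stimulus read | measure = fluorescence change relative to baseline, converted to B score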
# Kir21 block: blocks the mouse Kir2.1 inward-rectifier potassium channel. actives 0.85% (n = 310,000). HEK293-Kir2.1, FluxOR thallium flux fluorescence; stronger effect = lower value. B-score at 10 µM. P35561;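 active means fluorescence ratio B-score at or below minus 3 SD of library scores, with starting-brightness B-score within 2 SD, cut at about -4.2 in these data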;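 further: channel flux triggered by added potassium and thallium sulfate stimulus; B-score of peak minus minimum fluorescence over baseline after thallium stimulus; more negative B-score means stronger Kir2.1 block with less thallium influx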
# An asterisk follows results filed as active; i = inactive; . = no result shown. Hits are enriched below; roughly 3.7% of the tested compounds scored in any of these assays.
SMILES,KCNQ1 inh,hERG rescue,KCNK3 block,KCNK9 block,KCNQ1 pot,Kir21 block
O=C(NCc1ccc(Cl)cc1)c1cc(=O)[nH]c2ccccc12,i,-5,i,i,i,-1.5
CN(C)CCN(Cc1cccs1)S(=O)(=O)c1csc(C(N)=O)c1,i,-11,i,i,i,0.7
CC1CCN(CCCNC(=O)c2ccc(Cn3c(=S)[nH]c4ccc(Br)cc4c3=O)cc2)CC1,8*,-15,.,i,i,-1.6
CCCc1cc(=O)n2[nH]c(C)c(-c3ccc(OC)cc3)c2n1,i,-7,i,i,i,0.03
CN(C)CCCNc1ncnc2oc(-c3ccccc3)c(-c3ccccc3)c12,i,-12,i,i,i,-4.6*
Cc1ccc(OCCOCCN2CCN(C)CC2)c(C(C)(C)C)c1,i,-10,i,i,i,-1.8
CCOC(=O)C1=NN(c2ccccc2)C2=NC(C)=C(C(=O)OC)C(c3cccs3)N12 (centres undefined),i,-10,i,i,i,0.75
CN(C(=S)NC(=O)CCCOc1ccc(Cl)cc1Cl)c1ccccc1,i,-16,i,i,i,-4.9*
C#CCNC(=O)C(C)c1ncc(C(F)(F)F)cc1Cl (centres undefined),i,-6,i,i,i,1.7
CN1CCN(CCCNC(=O)c2ccc3c(Cl)c4c(nc3c2)CCCC4)CC1,i,-7,i,i,i,-1.3
CNC(=O)NC(=O)C(NC1CCCc2ccccc21)c1ccccc1 (centres undefined),i,-8,i,i,i,-1.4
C/C(N)=C(/C#N)C(=O)COC(=O)C1CCC(C(C)(C)C)CC1 (centres undefined),i,0,i,i,i,-11*
CCCCCCCCNC(C)C(O)c1ccc(SC(C)C)cc1 (centres undefined),6*,-25,i,i,i,-2.9
COc1ccc(NC(=O)CCS(=O)(=O)c2ccc3c(c2)CCN3C(C)=O)cc1,i,-6,i,i,i,0.68
COc1ccc(CNC(=O)CCCCCNC(=O)N2CCn3c2nc2ccccc23)cc1,i,-9,i,i,i,2
COc1cc(C(=O)O)c2ccccc2n1,i,-11,i,i,i,0.09
CC1CCc2c(sc3nn[nH]c(=O)c23)C1 (centres undefined),i,-10,i,i,i,0.01
O=C(CSc1cn[nH]n1)Nc1cccc(C(F)(F)F)c1,i,-10,i,-7.5*,i,-1.7
Cc1ccc(S(=O)(=O)NCc2ccccc2)cc1C(=O)N(C)CC(=O)Nc1c(Cl)cccc1Cl,i,-15,i,i,i,-0.38
Cc1ccc(S(=O)(=O)c2c(C)cc(C)nc2Cl)cc1,i,-12,i,i,i,-2.2
O=C(COc1ccc(Cl)cc1Cl)NC(=S)N1CCCc2ccccc21,i,13*,i,i,i,0.04
Cn1nnnc1SCC(=O)N1c2ccccc2Sc2ccc(Cl)cc21,.,.,-10*,.,.,.
Cc1ccc2nc(SC(C)C(=O)NCc3ccc4c(c3)OCO4)[nH]c2c1 (centres undefined),i,19*,i,i,i,-1
Cc1ccc(C(C)C)c(OCCCN(C)Cc2ccccc2)c1,i,-16,i,i,i,-11*
Cc1cc(OCc2cc(C(=O)N(C)CC3CCOCC3)no2)cc(C)c1Cl,i,-7,i,i,i,-5.1*
SMILES,KCNQ1 inh,hERG rescue,KCNK3 block,KCNK9 block,KCNQ1 pot,Kir21 block
COc1ccc(C2CC(c3ccc([N+](=O)[O-])cc3)=NN2C(=O)c2ccccc2)cc1OC (centres undefined),i,-4,i,-7*,i,0.29
CN(CC(=O)Nc1ccc(OC(F)(F)F)cc1)C(=O)c1ccccc1SCC(=O)N1CCCC1,.,.,i,.,.,.
Cn1nc([N+](=O)[O-])c(C(C#N)c2nc3ccccc3n2C)c(Cl)c1=O (centres undefined),6*,-11,i,i,i,0.55
COc1ccc(CCNC(=O)c2ccc3c(c2)S(=O)(=O)N=C2CCCCCN23)cc1,i,-18,i,i,i,1.2
COc1ccc(CNCCC(c2ccc(OC(C)C)cc2)C(C)C)cc1OC (centres undefined),i,-15,i,i,i,-3
CN(C)CCCNC(=O)c1ccccn1,i,-5,i,i,i,-0.1
Cc1c(CNCCC2=CCCCC2)c(C(=O)O)c(C)n1Cc1ccccc1,i,6.6*,i,i,i,1.7
Cc1c(Cl)cc(C(C)C)c(O)c1CN1CCOCC1,.,.,i,.,.,.
CC(=O)N1/C(=C/c2ccc(N(C)C)cc2)C(=O)c2ccccc21,i,-25,i,i,i,-1.9
S=c1nc(-c2ccccc2)n(CCCN2CCOCC2)c2c1CCCC2,i,6.8*,i,i,i,1.4
C/C(=N\OCC(=O)Nc1ccc(OC(F)(F)F)cc1)c1ccc2c(c1)OCCO2,i,-6,i,i,10*,-0.02
COc1ccc(NC(=O)CSc2nc3nc(-c4cccs4)cc(C(F)(F)F)c3c(=O)[nH]2)c(OC)c1,9*,-5,i,i,i,0.12
O=C(NNC(=S)NCc1ccccc1)c1ccc(Br)o1,i,-2,i,i,i,-0.69
COCCn1c(SCC(=O)Nc2nc(C)c(Cl)cc2Cl)nc2ccccc21,i,-3,i,i,i,-6.3*
O=C(Nc1ccccc1)C(Cl)C(=O)c1ccccc1 (centres undefined),i,-14,i,i,i,-8.3*
COc1cc(C(=S)N2CCOCC2)ccc1OC(=O)c1ccccc1,i,-13,i,i,i,-5.1*
CCN(CC)CC(O)COc1ccccc1C(=O)CCc1ccccc1 (centres undefined),i,-11,i,i,i,0
CC(Sc1ccc(Cl)cc1)C(=O)NCc1ccc2c(c1)OCO2 (centres undefined),i,-5,i,i,i,-3.8
CNC(=O)NC(=O)COC(=O)c1ccccc1OCc1ccccc1,i,8.3*,i,i,i,0.81
COc1ccc2[nH]c(=O)c(CN(Cc3ccco3)C(c3nnnn3Cc3ccccc3)C(C)C)cc2c1 (centres undefined),7*,-9,i,i,i,-0.39
O=C(COC(=O)C1(c2ccccc2F)CCCC1)NCc1cccs1,i,-6,i,i,i,-6.8*
CCOCC(=O)OCC(=O)Nc1cc(OC)c([N+](=O)[O-])cc1C,i,4.9*,i,i,i,0.22
CCOC(=O)c1ccccc1OC(=O)CS(=O)c1ccccc1[N+](=O)[O-] (centres undefined),6*,-8,i,i,i,-0.97
Cc1oc(-c2ccccc2Cl)nc1CSCC(=O)NC1CCCC1,i,-8,i,i,i,-4.7*
CN1C(=O)C2(Nc3ccccc3-c3nc4ccccc4n32)c2ccccc21 (centres undefined),i,-5,i,i,i,-0.25

# Source: PubChem BioAssay
